ChEMBL document CHEMBL1138811, “Synthesis, conformational analysis, and cytotoxicity of conformationally constrained aplidine and tamandarin A analogues incorporating a spirolactam beta-turn mimetic” (J Med Chem, 2004)

What was measured:
[1] = system: A549; experiment: Concentration required to inhibit growth of human A549 cell line by 50%; format: functional, cell-based
In short: (§1)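 SRB colorimetric growth assay in A549 lung and HT-29 colon carcinoma cells. Cells seeded at 5 × 10^3 per well in RPMI and attached for 18 h in drug-free medium. Samples added in (3:7) DMSO/H2O for 48–72 h exposure. Cells fixed with cold 50% (w/v) TCA at 4 °C for 60 min, then stained with 0.4% SRB in 1% acetic acid for 10 min. Bound dye solubilised in Tris, OD read at 490 nm.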

[2] = system: HT-29; experiment: Concentration required to inhibit growth of human […] cell line by 50% was determined; format: functional, cell-based; in short: as §1

Structure (SMILES)	IC50 [1] [nM]	IC50 [2] [nM]
CC[C@H](C)C1NC(=O)[C@@H](NC(=O)[C@@H](CC(C)C)N2CCC3(CCCN3C(=O)C(C)C)C2=O)[C@@H](C)OC(=O)[C@H](Cc2ccc(O)cc2)N(C)C(=O)[C@@H]2CCCN2C(=O)[C@H](CC(C)C)NC(=O)[C@@H](C(C)C)OC(=O)C[C@H]1O (stereo partly drawn)	93.8	93.8
CC[C@H](C)C1NC(=O)[C@@H](NC(=O)[C@@H](CC(C)C)N2CCC3(CCCN3C(=O)C(C)=O)C2=O)[C@@H](C)OC(=O)[C@H](Cc2ccc(O)cc2)N(C)C(=O)[C@@H]2CCCN2C(=O)[C@H](CC(C)C)NC(=O)[C@@H](C(C)C)OC(=O)C[C@H]1O (stereo partly drawn)	93.8	93.8
CC[C@H](C)C1NC(=O)[C@@H](NC(=O)[C@@H](CC(C)C)N2CCC3(CCCN3C(=O)OC(C)(C)C)C2=O)[C@@H](C)OC(=O)[C@H](Cc2ccc(O)cc2)N(C)C(=O)[C@@H]2CCCN2C(=O)[C@H](CC(C)C)NC(=O)[C@@H](C(C)C)OC(=O)C[C@H]1O (stereo partly drawn)	4.56	4.56
CC[C@H](C)C1NC(=O)[C@@H](NC(=O)[C@@H](CC(C)C)N(C)C(=O)[C@@H]2CCCN2C(=O)C(C)=O)[C@@H](C)OC(=O)[C@H](Cc2ccc(O)cc2)N(C)C(=O)[C@@H]2CCCN2C(=O)[C@H](CC(C)C)NC(=O)[C@@H](C(C)C)OC(=O)C[C@H]1O (stereo partly drawn) [DEHYDROTAMANDARIN A]	0.47	0.47
CC[C@H](C)[C@@H]1NC(=O)[C@@H](NC(=O)[C@@H](C)N2CCC3(CCCN3C(=O)OC(C)(C)C)C2=O)[C@@H](C)OC(=O)[C@H](Cc2ccc(OC)cc2)N(C)C(=O)[C@@H]2CCCN2C(=O)[C@H](CC(C)C)NC(=O)[C@H](C)C(=O)[C@@H](C(C)C)OC(=O)C[C@H]1O (stereo partly drawn)	8.68	8.68
C=C(C)C(=O)N1CCCC12CCN([C@H](CC(C)C)C(=O)N[C@@H]1C(=O)NC([C@@H](C)CC)[C@H](O)CC(=O)O[C@H](C(C)C)C(=O)N[C@@H](CC(C)C)C(=O)N3CCC[C@H]3C(=O)N(C)[C@@H](Cc3ccc(O)cc3)C(=O)O[C@@H]1C)C2=O (stereo partly drawn)	93.9	93.9
CC[C@H](C)C1NC(=O)[C@@H](NC(=O)[C@@H](CC(C)C)N(C)C(=O)[C@@H]2CCCN2C(=O)C(C)O)[C@@H](C)OC(=O)[C@H](Cc2ccc(O)cc2)N(C)C(=O)[C@@H]2CCCN2C(=O)[C@H](CC(C)C)NC(=O)[C@@H](C(C)C)OC(=O)C[C@H]1O (stereo partly drawn) [TAMANDARIN A]	0.95	0.95
CC[C@H](C)[C@@H]1NC(=O)[C@@H](NC(=O)[C@@H](C)N2CCC3(CCCN3C(=O)C(C)=O)C2=O)[C@@H](C)OC(=O)[C@H](Cc2ccc(OC)cc2)N(C)C(=O)[C@@H]2CCCN2C(=O)[C@H](CC(C)C)NC(=O)[C@H](C)C(=O)[C@@H](C(C)C)OC(=O)C[C@H]1O (stereo partly drawn)	8.55	8.9
CC[C@H](C)[C@@H]1NC(=O)[C@@H](NC(=O)[C@@H](C)N2CCC3(CCCN3C(=O)C(C)C)C2=O)[C@@H](C)OC(=O)[C@H](Cc2ccc(OC)cc2)N(C)C(=O)[C@@H]2CCCN2C(=O)[C@H](CC(C)C)NC(=O)[C@H](C)C(=O)[C@@H](C(C)C)OC(=O)C[C@H]1O (stereo partly drawn)	89.1	89.1
